Measured values from different studies.
Each line is one published result; the experiments were not run side by side.
Cell line: HeLa
Observed: cell growth or viability

Structure (SMILES)	assay	conditions	IC50
O=[N+]([O-])c1ccc(NC(=S)N/N=C/c2cccc3cc4ccccc4nc23)cc1	MTT	48 h	7.5 µM
COc1cccc2c1C(=O)c1c(O)c3c(c(O)c1C2=O)C[C@@](O)(C(=O)CO)C[C@@H]3O[C@H]1C[C@H](N)[C@H](O)[C@H](C)O1	MTT	48 h	0.51 µM
CC(C)CCOc1cc(C[n+]2c(-c3ccc(F)cc3)n(CCC(C)C)c3ccccc32)c(OCCC(C)C)c2ccccc12	MTT	24 h	9.4 µM
CN(C)c1cccc(Nc2nc(-c3ccncc3)nc3c2CNCC3)c1	MTT	–	32.4 µM
CSc1ccccc1-c1ccc(C(N)=O)c2[nH]c3c(c12)CC(N)CC3 (centres unmarked)	–	–	0.21 µM
[Cl-].[Li+]	MTT	–	> 10000 µM
CC(C)CCOc1cc(C[n+]2c(-c3ccccc3)n(CCC(C)C)c3ccccc32)c(OCCC(C)C)c2ccccc12	MTT	24 h	7.3 µM
S=C(N/N=C/c1cccc2cc3ccccc3nc12)Nc1ccccc1	MTT	48 h	28.3 µM
COc1cccc2c1C(=O)c1c(O)c3c(c(O)c1C2=O)C[C@@](O)(C(=O)CO)C[C@@H]3O[C@H]1C[C@H](N)[C@H](O)[C@H](C)O1	–	–	0.03 µM
Cc1n(CCC(C)C)c2ccccc2[n+]1Cc1cc(OCCC(C)C)c2ccccc2c1OCCC(C)C	MTT	24 h	7.6 µM
COc1cccc(-c2cc(NCc3ccc4c(c3)OCO4)nc(N)n2)c1	CCK-8	72 h	0.188 µM
CC(=O)O[C@H]1C(=O)[C@@]2(C)[C@H]([C@H](OC(=O)c3ccccc3)[C@]3(O)C[C@H](OC(=O)[C@H](O)[C@@H](NC(=O)c4ccccc4)c4ccccc4)C(C)=C1C3(C)C)[C@]1(OC(C)=O)CO[C@@H]1C[C@@H]2O	MTT	48 h	15.8 µM
CC(C)CNC(=S)N/N=C/c1cccc2cc3ccccc3nc12	MTT	48 h	25.5 µM
O=Cc1cccc(NC(=O)Cn2cc(COc3ncnc4[nH]cnc34)nn2)c1	MTT	–	22.1 µM
CC(C)CCOc1cc(C[n+]2c(C(C)C)n(CCC(C)C)c3ccccc32)c(OCCC(C)C)c2ccccc12	MTT	24 h	6.8 µM
COc1cccc2c1C(=O)c1c(O)c3c(c(O)c1C2=O)C[C@@](O)(C(=O)CO)C[C@@H]3O[C@H]1C[C@H](N)[C@H](O)[C@H](C)O1	MTT	75 h	0.27 µM
COc1cccc2c1C(=O)c1c(O)c3c(c(O)c1C2=O)C[C@@](O)(C(=O)CO)C[C@@H]3O[C@H]1C[C@H](N)[C@H](O)[C@H](C)O1	MTT	–	6.89 µM
CCC(=CCc1c(O)cc2c(c1O)C(=O)C[C@H](c1ccccc1O)O2)CC	MTT	–	37.4 µM
CC(C)CCOc1cc(C(=O)C[n+]2cn(C)c3ccccc32)c(OCCC(C)C)c2ccccc12	MTT	24 h	13.9 µM
Cc1cccc(NC(=O)Cn2cc(COc3ncnc4[nH]cnc34)nn2)c1	MTT	–	28.6 µM
C=C[C@]1(C)C=C2CC[C@H]3C(C)(C)CCC[C@]3(C)[C@H]2CC1	MTT	75 h	130 µM
CNc1cccc(Nc2nc(-c3ccncc3)nc3c2CNCC3)c1	MTT	–	> 100 µM
CCC(=CCc1c(O)cc2c(c1O)C(=O)CC(c1ccc(O)cc1)O2)CC (stereo in doubt)	MTT	48 h	19.1 µM
CCCCCCCCOc1cc(C(=O)C[n+]2cn(CCC(C)C)c3ccccc32)c(OCCCCCCCC)c2ccccc12	MTT	24 h	14.3 µM
Fc1ccc(NC(=S)N/N=C/c2cccc3cc4ccccc4nc23)cc1	MTT	48 h	18.4 µM
CC(C)CCOc1cc(C[n+]2c(CO)n(CCC(C)C)c3ccccc32)c(OCCC(C)C)c2ccccc12	MTT	24 h	11.8 µM
COc1ccc(NC(=S)N/N=C/c2cccc3cc4ccccc4nc23)cc1	MTT	48 h	14.8 µM
CC(C)CCOc1cc(C(=O)C[n+]2ccn(CCC(C)C)c2)c(OCCC(C)C)c2ccccc12	MTT	24 h	10.1 µM
CC(=O)O[C@@]12CO[C@@H]1C[C@H](O)[C@@]1(C)C(=O)[C@H](O)C3=C(C)[C@@H](OC(=O)[C@H](O)[C@@H](NC(=O)OC(C)(C)C)c4ccccc4)C[C@@](O)([C@@H](OC(=O)c4ccccc4)[C@H]21)C3(C)C	MTT	48 h	60.7 µM
